# Results: article PMC6267698 (Drug Design, Development and Therapy, 2018)
# How the values were obtained:
# [1] = test system: Nrf2 signal pathway; test: Western blot of Nrf2 signal pathway proteins in HepG-2 cells; assay type: cell-based
# [2] = test system: Nrf2 pathway; test: Western blot of Nrf2 pathway proteins in mice liver tissue; assay type: in vivo; conditions: Sch B 25.0–100.0 mg/kg oral, 21 days, Western blotting
# Procedure, shortened: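 Mice were dosed orally once daily for 21 days (25.0, 50.0, 100 mg/kg, in 0.5% sodium carboxymethylcellulose). Frozen liver extracts were assayed for protein by Bradford, and equal protein was run on SDS-PAGE and blotted to PVDF. Membranes were blocked in 5% nonfat milk/TBS, probed with anti-Nrf2, HO-1, NQO1, GST or GR at 4°C overnight, then HRP secondary for 1 h at room temperature. Detection was by ECL on X-ray film.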
# [3] = test system: CYP3A1 mRNA; conditions: rat primary hepatocytes, Sch B 0.1 µM; cited from earlier work
# [4] = test system: mice liver; test: Histopathological analysis of H&E-stained mice liver sections; assay type: in vivo
# Procedure, shortened: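 Mice were given test compound (25.0, 50.0, 100 mg/kg) by mouth daily for 21 days in 0.5% sodium carboxymethylcellulose and killed 24 h after the last dose. Liver was fixed in neutral buffered formalin, embedded in paraffin, cut at 5 μm and stained with H&E.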
# [5] = test system: CYP450 (CYP1A2/2C9/2D6/2E1/3A4); test: Microsomal CYP450 activity detection; assay type: in vivo, mice; conditions: Sch B 25.0, 50.0 and 100.0 mg/kg oral, 21 days, dose-dependent
# Procedure, shortened: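 Livers came from mice dosed orally for 21 days (25.0–100 mg/kg). Livers (~2 g) were homogenised at 4°C in phosphate buffer pH 7.4 with 1.0 mM EDTA and 250 mM sucrose, spun at 9,000× g then 100,000× g, and the pellet resuspended with 250 mM glycerol. Microsomes (0.5 mg/mL) were incubated with a probe cocktail: phenacetin 10 μM, tolbutamide 100 μM, dextromethorphan 2.5 μM, chlorzoxazone 20 μM, midazolam 5 μM. Reactions ran 30 min with 1 mM NADPH and were stopped with methanol. Metabolites were measured by LC–MS/MS.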
# [6] = test system: mice liver; test: TUNEL immunofluorescence staining of mice liver; assay type: in vivo; conditions: 100 mg/kg Sch B oral, 21 days
# Procedure, shortened: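 After 21 days of daily oral test compound (25.0–100 mg/kg, 0.5% sodium carboxymethylcellulose), paraffin liver sections (10 μm) were treated with 3% H2O2 in methanol for 10 min and blocked with 1% BSA/PBS for 30 min. They were incubated with […] at 4°C overnight, then Alexa Fluor donkey anti-rabbit (1:500) for 1 h at 37°C. Nuclei were stained with DAPI and sections imaged by fluorescence microscopy. n=6.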
# [7] = test system: CYP3A; conditions: read-out: IC50 value, inhibition of CYP3A activity; rat liver microsomes; cited from earlier work
# [8] = test system: P-gp–mediated efflux and CYP3A-mediated metabolism; conditions: rat, one single dose of Sch B 0.024 mM/kg; cited from earlier work
# [9] = Sch B 5 µM, 48-hour incubation, Western blot
Structure (SMILES),"effect on Sch B-induced activation of Nrf2 and GST expression ([1]; ABT 0.5 mM combined with Sch B 5 µM, 48 hours)",protein expression of NQO-1 and GST in mice liver [2],Nrf2 expression in mice liver ([2]; dose-dependent),"HO-1 and GR protein expression [1, 9]","expression of GST [1, 9]","expression of Nrf2 [1, 9]",expression of CYP3A1 mRNA [3],"centrilobular hepatocellular infiltration of lymphocytes ([4]; 100 mg/kg Sch B oral, 21 days, H&E-stained liver sections)","hepatotoxicity in mice ([4]; highest dose (100 mg/kg) only, oral, 3 weeks)",CYP450 (CYP1A2/2C9/2D6/2E1/3A4) activities in livers of mice [5],positive TUNEL cell in liver [6],IC50 [7] [µM],tacrolimus bioavailability [8]
"Nn1nnc2ccccc21 [ABT, 1-aminobenzotriazolea, reference compound]",suppressed,–,–,–,–,–,–,–,–,–,–,–,–
"COc1cc2c(c(OC)c1OC)-c1c(cc3c(c1OC)OCO3)CC(C)C(C)C2 (stereo not shown) [Sch B, Schisandrin B]",–,dose-dependent increase,upregulated,no changes,upregulated,upregulated,significantly increase,clearly evident,mild hepatotoxicity,considerably increased,very limited,5.51,increase
